This is an account of results in ChEMBL document CHEMBL4196220, “Synthesis and Discovery of Arylpiperidinylquinazolines: New Inhibitors of the Vesicular Monoamine Transporter” (J Med Chem, 2018).

The test system of series [1] is HEK293. Description: Cytotoxicity in HEK293 cells expressing human VMAT2 assessed as reduction in cell viability at 1 uM incubated for 24 hrs by MTT assay. The conditions noted are these: hek293, 24 h. The series is classed as cell-based. The method in brief: (§1)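 HEK-293 cells stably expressing human VMAT2, seeded at 5 × 10^4 cells/well in DMEM with 10% FetalClone, penicillin/streptomycin and G418. On day 2, compound in DMEM was added to triplicate wells, with 0.1% DMSO in all conditions, for 24 h. MTT reagent was then added for 2 h at 37 °C, followed by solvent. Absorbance read at 590 nm, normalized to control cells, and analyzed by one-way ANOVA with Dunnett's test.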
Background: Tetrazolium assays rely on reduction of a dye to a coloured formazan, in cell work by metabolically active cells.

In series [2] the test system is HEK293. Description: Cytotoxicity in HEK293 cells expressing human VMAT2 assessed as reduction in cell viability at 3 uM incubated for 24 hrs by MTT assay. The following applies: hek293, 24 h. It is filed as cell-based. Put shortly:
as §1

Series [3] addresses Synaptic vesicular amine transporter (Mus musculus, UniProt Q8BRU6). Description: Inhibition of VMAT2 in C57Bl/6J mouse striatal membranes assessed as reduction in [3H[-5HT uptake pre-incubated for 10 mins before [3H[-5HT addition and measured after 8 mins. It is filed as cell membranes, Striatum, Membrane.
The target of series [4] is 5-hydroxytryptamine receptor 2A (Homo sapiens, UniProt P28223). Put plainly: biochemical. It is filed as cell-based, HEK293.
Series [5] deals with Sodium-dependent dopamine transporter (Homo sapiens, UniProt Q01959). Put plainly: Displacement of [125I]RTI-55 from human DAT expressed in HEK293 cell membranes. Put shortly:
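Total particulate membranes from HEK-293 cells stably expressing hDAT, with [125I]RTI-55 at 40−60 pM. Nonspecific binding defined with 5 μM mazindol.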
A general note: Displacement assays read how much labelled ligand stays bound in the presence of the test substance.

For series [6], the target named is Sodium-dependent serotonin transporter (Homo sapiens, UniProt P31645). Put plainly: Displacement of [125I]RTI-55 from human SERT expressed in HEK293 cell membranes.
For series [7], the target named is Sodium-dependent noradrenaline transporter (Homo sapiens, UniProt P23975). Put plainly: Displacement of [125I]RTI-55 from human NET expressed in HEK293 cell membranes.
Series [8] relates to HEK293. Put plainly: Cytotoxicity in HEK293 cells expressing human VMAT2 assessed as reduction in cell viability at 10 uM incubated for 24 hrs by MTT assay. The following applies: hek293, 24 h. It is filed as cell-based. Put shortly: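 HEK-VMAT2 cells plated at 5 × 10^4 per well. Drugs added on day 2 to triplicate wells, all with 0.1% DMSO, for 24 h. MTT reagent then 2 h at 37 °C, solvent added, read at 590 nm. Values normalized to control cells. One-way ANOVA with post hoc test.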

As a reminder, the IC50 is the concentration needed to halve the response being measured. By Ki is commonly meant a measure of affinity in units of concentration, obtained from inhibition or displacement. Lower therefore signals a stronger hold on the target.

Sequence of 5-hydroxytryptamine receptor 2A (P28223 whole entry): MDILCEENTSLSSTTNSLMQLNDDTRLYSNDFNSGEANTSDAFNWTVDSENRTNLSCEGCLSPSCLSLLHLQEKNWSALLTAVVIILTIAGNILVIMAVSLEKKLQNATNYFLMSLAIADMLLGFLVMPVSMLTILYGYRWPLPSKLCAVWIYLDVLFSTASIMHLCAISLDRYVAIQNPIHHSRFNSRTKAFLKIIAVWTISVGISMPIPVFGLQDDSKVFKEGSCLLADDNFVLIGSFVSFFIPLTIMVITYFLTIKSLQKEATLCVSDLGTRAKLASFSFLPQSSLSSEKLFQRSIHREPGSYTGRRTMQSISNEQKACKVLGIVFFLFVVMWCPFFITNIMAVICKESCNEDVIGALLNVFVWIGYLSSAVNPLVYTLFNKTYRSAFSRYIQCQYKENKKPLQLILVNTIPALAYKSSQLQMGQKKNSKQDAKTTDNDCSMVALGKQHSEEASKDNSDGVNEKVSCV
Sequence of Sodium-dependent dopamine transporter (Q01959 whole entry): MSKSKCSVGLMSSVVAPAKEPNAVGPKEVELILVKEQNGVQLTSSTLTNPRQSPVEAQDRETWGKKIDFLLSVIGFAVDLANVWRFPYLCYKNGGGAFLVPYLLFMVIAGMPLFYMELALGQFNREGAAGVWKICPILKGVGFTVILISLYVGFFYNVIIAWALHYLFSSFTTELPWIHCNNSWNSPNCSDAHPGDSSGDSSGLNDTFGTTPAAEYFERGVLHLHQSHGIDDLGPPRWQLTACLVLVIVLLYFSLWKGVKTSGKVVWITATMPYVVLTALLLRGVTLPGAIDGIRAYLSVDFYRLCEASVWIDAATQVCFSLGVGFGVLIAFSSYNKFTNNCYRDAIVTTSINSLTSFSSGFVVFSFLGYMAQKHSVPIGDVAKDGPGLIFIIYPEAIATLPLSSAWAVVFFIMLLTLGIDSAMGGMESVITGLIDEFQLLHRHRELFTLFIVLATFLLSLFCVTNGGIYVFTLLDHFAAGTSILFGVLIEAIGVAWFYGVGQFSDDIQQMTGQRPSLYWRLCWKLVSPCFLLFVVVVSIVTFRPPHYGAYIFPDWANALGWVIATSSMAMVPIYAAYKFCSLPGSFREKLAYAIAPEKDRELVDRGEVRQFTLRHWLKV
Sequence of Sodium-dependent noradrenaline transporter (P23975 whole entry): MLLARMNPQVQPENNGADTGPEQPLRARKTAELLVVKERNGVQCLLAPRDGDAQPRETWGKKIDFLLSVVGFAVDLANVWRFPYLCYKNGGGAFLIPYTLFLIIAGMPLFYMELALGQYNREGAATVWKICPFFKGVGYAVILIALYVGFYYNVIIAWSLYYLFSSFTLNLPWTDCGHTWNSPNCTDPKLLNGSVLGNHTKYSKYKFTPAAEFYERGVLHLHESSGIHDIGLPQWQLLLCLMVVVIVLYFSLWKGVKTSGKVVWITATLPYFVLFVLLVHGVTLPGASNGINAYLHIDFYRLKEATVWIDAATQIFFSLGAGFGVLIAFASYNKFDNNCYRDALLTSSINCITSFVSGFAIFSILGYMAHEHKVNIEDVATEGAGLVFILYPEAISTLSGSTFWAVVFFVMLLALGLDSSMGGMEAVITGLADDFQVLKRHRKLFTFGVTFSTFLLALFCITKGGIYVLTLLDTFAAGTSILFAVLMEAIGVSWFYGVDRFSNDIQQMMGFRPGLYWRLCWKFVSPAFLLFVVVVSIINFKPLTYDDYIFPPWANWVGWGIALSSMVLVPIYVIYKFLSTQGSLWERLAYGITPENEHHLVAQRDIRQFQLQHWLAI
Sequence of Sodium-dependent serotonin transporter (P31645 whole entry): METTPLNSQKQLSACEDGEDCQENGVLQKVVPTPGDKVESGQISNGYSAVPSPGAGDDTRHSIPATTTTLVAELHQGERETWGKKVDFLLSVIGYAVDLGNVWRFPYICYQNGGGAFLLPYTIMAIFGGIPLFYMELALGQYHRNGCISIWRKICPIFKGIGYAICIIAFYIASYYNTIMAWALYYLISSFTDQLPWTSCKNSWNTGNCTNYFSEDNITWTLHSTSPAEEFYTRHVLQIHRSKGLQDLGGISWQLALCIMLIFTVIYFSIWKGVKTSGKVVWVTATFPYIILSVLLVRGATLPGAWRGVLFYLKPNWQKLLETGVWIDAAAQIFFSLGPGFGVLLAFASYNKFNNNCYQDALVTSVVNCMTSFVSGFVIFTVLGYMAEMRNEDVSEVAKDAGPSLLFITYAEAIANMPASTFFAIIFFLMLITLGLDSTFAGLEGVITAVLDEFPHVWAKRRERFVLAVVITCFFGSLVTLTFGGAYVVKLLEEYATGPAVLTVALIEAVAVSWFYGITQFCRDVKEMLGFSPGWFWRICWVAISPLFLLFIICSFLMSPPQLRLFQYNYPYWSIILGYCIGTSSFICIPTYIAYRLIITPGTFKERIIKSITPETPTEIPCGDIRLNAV
Sequence of Synaptic vesicular amine transporter (Q8BRU6 whole entry): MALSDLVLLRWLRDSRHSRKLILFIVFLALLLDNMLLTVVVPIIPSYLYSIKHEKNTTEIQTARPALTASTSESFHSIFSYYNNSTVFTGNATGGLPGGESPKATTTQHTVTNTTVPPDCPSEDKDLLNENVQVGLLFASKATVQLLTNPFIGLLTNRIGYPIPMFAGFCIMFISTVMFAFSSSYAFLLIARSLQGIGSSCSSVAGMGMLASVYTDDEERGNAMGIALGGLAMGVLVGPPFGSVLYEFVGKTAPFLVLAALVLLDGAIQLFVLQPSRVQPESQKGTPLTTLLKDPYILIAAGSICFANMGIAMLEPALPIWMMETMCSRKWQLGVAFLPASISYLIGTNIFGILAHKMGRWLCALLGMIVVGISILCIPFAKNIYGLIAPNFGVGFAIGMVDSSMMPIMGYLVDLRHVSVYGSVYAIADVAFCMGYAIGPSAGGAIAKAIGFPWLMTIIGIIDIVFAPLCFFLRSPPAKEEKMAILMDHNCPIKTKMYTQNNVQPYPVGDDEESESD

`CN[C@@H]1C[C@H]2O[C@@](C)([C@@H]1OC)n1c3ccccc3c3c4c(c5c6ccccc6n2c5c31)C(=O)NC4` [STAUROSPORINE]: the Activity in the series on HEK293 [1] came out at 45%; in the series on HEK293 [2], 60%.

Regarding `CCOC(=O)C1CN(CCn2c(=O)[nH]c3ccccc3c2=O)CCC1c1ccc(F)cc1` (single isomer, unassigned; (+)), the IC50 in series [3] turned out to be 0.00339 µM. For the same compound, the inhibition constant Ki was over 10 µM in series [4], 2.44 µM in series [5], over 10 µM in series [6] and over 10 µM in series [7]. The Activity entry with HEK293 [8] is reported as “Non-Toxic”.
